Laboratory results from PMC3178889 (Nature neuroscience, 2011).
Entries after “also recorded” stand apart in the source; their conditions may differ. Each block holds one substance with its values, some of them ahead of it. No end group written: not given here. *: point of attachment. Myristoyl = CCCCCCCCCCCCCC(=O)*; Lauroyl = CCCCCCCCCCCC(=O)*

Columns and labels:
binding of Tα to UNC119 = test system: binding of Tα to UNC119; design: species or system bovine; conditions: GST-UNC119 pulldown from retina lysate in the presence of peptide; immunoblot
human UNC119 = human UNC119 (Homo sapiens, UniProt Q13432); assay: Isothermal titration calorimetry; format: binding; conditions: ITC; for binding relative to the lauroyl Tα peptide: compared with lauroyl-GAGASAEEKH
GST-UNC119 = GST-UNC119 pulldown of proteins from retina lysates or HEK cells; format: binding, bovine
rod photoreceptors = conditions: passive diffusion after light activation; cited from earlier work
Tα = assay: GST-UNC119B pulldown from bovine retina lysate; format: binding; conditions: unpublished results of the authors
transducin = conditions: absence of rhodopsin; cited from earlier work
[1] = test system: GTPase activity of Tα (purified Tαβγ); assay: GTPase activity of purified Tαβγ in the presence of depleted ROS membranes; format: biochemical
Outline: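 Purified native transducin (Tαβγ) reconstituted with depleted rod outer segment membranes, which carry rhodopsin and a trace of residual transducin. […] Components (transducin, UNC119, depleted membranes) checked by SDS-PAGE.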

competition for binding of Tα to UNC119 (binding of Tα to UNC119): did not
Substance: GAGASAEEKH

competition for binding of Tα to UNC119 (binding of Tα to UNC119): competes for binding
Substance: Lauroyl-GAGASAEEKH

binding relative to the lauroyl Tα peptide (human UNC119; listed as Lauroyl-ODR-3): more than one order of magnitude weaker
binding relative to the lauroyl Tα peptide (human UNC119; listed as ODR-3 N-terminal peptide): lower affinity interaction
Substance: Lauroyl-GSCQSNENSE

interaction with recombinant human UNC119 (human UNC119): tight binding
number of binding sites (human UNC119; one-site model): single site
Substance: Myristoyl-GAGASAEEKH

Substance: Tα(G2A): Tα with G2 replaced with alanine, a mutation preventing Tα acylation
interaction with GST-UNC119 in pulldown of protein expressed in HEK cells (GST-UNC119; bovine Tα or Tα(G2A) expressed in HEK cells, anti-Tα blot): does not interact; also recorded: did not interact

Substance: Tα: rod photoreceptor transducin α-subunit
t1/2 of light-induced translocation to the inner segment (rod photoreceptors): 3 to 5 min
interaction with GST-UNC119 in pulldown from retina lysate (GST-UNC119; bovine or mouse retina lysate, Coomassie/LC-MS/MS or immunoblot): UNC119 interacts with Tα; also recorded: is pulled down

Substance: Tβγ: transducin βγ subunits
t1/2 of light-induced translocation to the inner segment (rod photoreceptors): approximately 12 min

Substance: UNC119B: isoform encoded by UNC119B gene, 61% similar and 52% identical to UNC119
pulldown of Tα by GST-UNC119B (Tα): pulls down Tα from bovine retina lysate

Substance: transducin: purified native heterotrimeric transducin
GTP/GDP exchange rate constant (transducin): 10^−4 /sec
Kcat of GTPase ([1]; depleted ROS membranes reconstituted with transducin): 1.5 moles GTPhydrolyzed/mol transducin/min
GTPase activity rate of the reconstituted system ([1]; purified Tαβγ in the presence of ROS membranes, Fig. 5C red line): 1.5 mole GTP/min
